# Reference: ChEMBL document CHEMBL1124483 (J Med Chem, 1989)
# Test: Lethal dose of the compound, when administered intraperitoneally in mice
# Format: toxicity, organism-based
# Conditions: mouse, in vivo, ip
# Method in brief: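 Male Swiss Webster mice (15–20 g), five per dose level, at least four dose levels, given ip injection (0.10 mL/10 g) in normal saline or saline/phosphate-buffered saline, with EtOH up to 2.5% final for some; solvent-only control group.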
row,SMILES,LD50 [µmol/kg]
1,OC1CCCCC1N1CCC(Cc2ccccc2)CC1 (stereo not given),> 180
2,O[C@H]1CCCC[C@@H]1N1CCC(c2ccccc2)CC1,> 190
3,C[N+]1(C2CCCCC2O)CCC(c2ccccc2)CC1 (stereo not given),> 180
4,OC1CCCCC1N1CCC(c2ccccc2)CC1 (racemic),16
5,CCC(O)CN1CCC(c2ccccc2)CC1 (stereo not given),300
6,OC1CC2CCCCC2CC1N1CCC(c2ccccc2)CC1 (racemic),2
7,CC1(O)CCCC[C@H]1N1CCC(c2ccccc2)CC1 (stereo not given in full),> 180
8,CC(C)(C)[C@H]1CC[C@@H](O)[C@H](N2CCC(c3ccccc3)CC2)C1,5.7
9,OC1CCCCC1N1CC=C(c2ccc(Cl)cc2)CC1 (stereo not given),> 340
10,O[C@@H]1CCCC[C@H]1N1CCC(c2ccccc2)CC1 [VESAMICOL],12
11,CC(=O)Nc1cccc2c1CC(N1CCC(c3ccccc3)CC1)C(O)C2 (stereo not given),1.7
12,CO[C@H]1CCC[C@@H](N2CCC(c3ccccc3)CC2)[C@@H]1O,240
13,COc1ccccc1N1CCN(C2CC3CCCCC3CC2O)CC1 (racemic; 68),12
14,OC1Cc2ccccc2CC1N1CCC(c2ccccc2)CC1 (stereo not given),1.2
15,OC1CCCC1N1CCC(c2ccccc2)CC1 (stereo not given),> 200
